Experimental data published in ChEMBL document CHEMBL1629659, “Bronchopulmonary disposition of micafungin in healthy adult volunteers” (Antimicrob Agents Chemother, 2009).
Numbered stars: 1 amine (or outer) side, 2 acyl side, 3 side chain; on linkers, the order of the positions; unused ones are H or OH. Bridge positions count the residues as written; N and C are the ends. Square brackets hold non-standard residues; d marks the D form. Peptide text beside a SMILES is read from it. * marks the point of attachment. hTyr(3S-OH,4S-OH,3'-OSO3H) = N[C@H](C(=O)O)[C@H](O)[C@@H](O)c1ccc(O)c(OS(=O)(=O)O)c1; Orn(4R-OH,5R-OH) = O=C([C@H](C[C@@H](O)[C@@H](O)N[*:3])N[*:1])[*:2]; Pro(3S-OH,4S-Me) = C[C@H]1CN[C@H](C(=O)O)[C@H]1O; X1 = CCCCCOc1ccc(-c2cc(-c3ccc(C(=O)*)cc3)no2)cc1; Gln(3R-OH) = NC(=O)C[C@@H](O)[C@H](N)C(=O)O; Hyp = O=C(O)[C@@H]1C[C@@H](O)CN1

Tests used:
[1] = Clearance at steady state in healthy human plasma at 150 mg, iv […]; type: ADME, organism-based
Summary of the method: (§1)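 Fifteen healthy adults received micafungin 150 mg IV, infused over 1 h every 24 h, for three doses. Blood was drawn before the third dose, at end of infusion (1 h), and 4, 12 and 24 h after the third dose. Plasma levels were measured by validated HPLC (linear 0.05–25.0 μg/ml). Parameters came from noncompartmental analysis over the 24-h dosing interval.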

[2] = Drug concentration in Alveolar macrophage cells of healthy human at 150 mg, iv […] measured after 24 hrs of third postdose by urea dilution method; type: ADME, organism-based; settings: read-out: Drug uptake
Summary of the method: (§2)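 The first aspirate was discarded and the rest pooled. Cells were pelleted and lysed. Drug in BAL fluid and pellet was measured by HPLC. Urea in BAL and plasma was measured by colorimetric enzymatic assay. ELF and alveolar-cell levels were derived by urea dilution.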

[3] = Drug concentration in healthy human epithelial lining fluid at 150 mg, iv […] measured after 24 hrs of third postdose by urea dilution method; type: ADME, organism-based; settings: read-out: Drug uptake; summary of the method: as §2
Plasma [4] = assay: Plasma protein binding in healthy human; type: ADME, cell-free
[5] = Ratio of Cmax to MEC for Aspergillus; type: functional
Aspergillus fumigatus [6] = assay: Antimicrobial activity against non-germinated Aspergillus fumigatus conidia; type: functional; settings: read-out: MEC
[7] = Drug concentration in healthy human plasma at 150 mg, iv QD measured after 4 hrs of third postdose by high-pressure liquid chromatography method; settings: read-out: Drug uptake
[8] = Drug concentration in healthy human epithelial lining fluid at 150 mg, iv QD measured after 12 hrs of third postdose by urea dilution method; settings: read-out: Drug uptake
Plasma [9] = assay: Plasma concentration in healthy human at 150 mg, iv […] measured before third dose; type: ADME, organism-based; settings: in vivo
Summary of the method: (§3)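 Healthy volunteers (n=15) were given 150 mg micafungin IV over 1 h every 24 h for three doses. Plasma was sampled before and after the third dose (0, 1, 4, 12, 24 h). Quantitation used modified, validated HPLC with a standard curve linear over 0.05–25.0 μg/ml. Interday CV was ≤11.3% and intraday CV <18%.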

[10] = Drug concentration in healthy human epithelial lining fluid at 150 mg, iv QD measured after 4 hrs of third postdose by urea dilution method; settings: read-out: Drug uptake
[11] = AUC ( 0 to 24 hrs) in healthy human plasma at 150 mg, […]; type: ADME, organism-based; parameters: dose 150 mg, time < 24 hr, route intravenous; settings: iv; summary of the method: as §1
[12] = Drug concentration in healthy human plasma at 150 mg, iv QD measured after 24 hrs of third postdose by high-pressure liquid chromatography method; settings: read-out: Drug uptake
[13] = Drug concentration in Alveolar macrophage cells of healthy human at 150 mg, iv […] measured after 4 hrs of third postdose by urea dilution method; type: ADME, organism-based; settings: read-out: Drug uptake; summary of the method: as §2
[14] = AUC ( 0 to 24 hrs) in Alveolar macrophage cells of healthy human at 150 mg, iv […]; type: ADME, organism-based; parameters: time < 24 hr, dose 150 mg, route intravenous
Summary of the method: (§4)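 Steady-state ELF and alveolar-cell concentrations were derived by urea dilution from BAL, with one bronchoscopy per subject at 4, 12 or 24 h after the third 150 mg IV dose (five subjects per time). A composite AUC over 0–24 h was calculated across subjects by the trapezoidal rule.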

[15] = Cmax in healthy human plasma at 150 mg, iv […]; type: ADME, organism-based; parameters: dose 150 mg, route intravenous; summary of the method: as §1
[16] = Penetration ratio, ratio of AUC for human epithelial lining fluid to AUC for human plasma; type: ADME; settings: read-out: Ratio AUC
Summary of the method: (§5)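 Penetration was expressed as composite AUC0-24 in ELF or alveolar cells (urea-dilution-corrected BAL data, trapezoidal rule) divided by plasma AUC0-24 (noncompartmental). Subjects received 150 mg IV daily for three doses.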

[17] = Penetration ratio, ratio of AUC for alveolar macrophage cells of healthy human to AUC for human plasma; type: ADME, cell-based; settings: read-out: Ratio AUC; summary of the method: as §5
[18] = Drug concentration in Alveolar macrophage cells of healthy human at 150 mg, iv […] measured after 12 hrs of third postdose by urea dilution method; type: ADME, organism-based; settings: read-out: Drug uptake; summary of the method: as §2
[19] = Volume of distribution in healthy human plasma at 150 mg, iv […]; type: ADME, organism-based; summary of the method: as §1
[20] = Plasma concentration in healthy human at 150 mg, iv […] measured after 24 hrs of third postdose; type: ADME, organism-based; summary of the method: as §3
Aspergillus fumigatus [21] = assay: Antimicrobial activity against germinated Aspergillus fumigatus conidia; type: functional; settings: read-out: MEC
[22] = Half life in healthy human plasma at 150 mg, iv […]; type: ADME, organism-based; summary of the method: as §1
[23] = AUC ( 0 to 24 hrs) in healthy human epithelial lining fluid at 150 mg, iv […]; type: ADME, organism-based; parameters: dose 150 mg, time < 24 hr, route intravenous; summary of the method: as §4
[24] = Drug concentration in healthy human plasma at 150 mg, iv QD measured after 12 hrs of third postdose by high-pressure liquid chromatography method; settings: read-out: Drug uptake

With `CCCCCOc1ccc(-c2cc(-c3ccc(C(=O)N[C@H]4C[C@@H](O)[C@@H](O)NC(=O)[C@@H]5[C@@H](O)[C@@H](C)CN5C(=O)[C@H]([C@H](O)CC(N)=O)NC(=O)[C@H]([C@H](O)[C@@H](O)c5ccc(O)c(OS(=O)(=O)O)c5)NC(=O)[C@@H]5C[C@@H](O)CN5C(=O)[C@H]([C@@H](C)O)NC4=O)cc3)no2)cc1` [MICAFUNGIN] (X1-[Orn(4R-OH,5R-OH)]T[Hyp][hTyr(3S-OH,4S-OH,3'-OSO3H)][Gln(3R-OH)][Pro(3S-OH,4S-Me)]; lactam 1-C) as the compound, how does the clearance [1] read?
The clearance was 11.7 mL/min.

And the concentration at 24 h [2]?
The concentration at 24 h was 14600 ng/mL.

And the concentration at 24 h [3]?
Its concentration at 24 h is 430 ng/mL.

What about the PPB (Plasma [4]) of the same compound?
Its PPB is 99%.

What about the Ratio [5] of the same compound?
The Ratio was 10.

What about the minimal effective concentration (Aspergillus fumigatus [6]) of the same compound?
Its minimal effective concentration is 0.06 µg/mL.

What about the concentration at 4 h [7] of the same compound?
Its concentration at 4 h is 14800 ng/mL.

What about the concentration at 12 h [8] of the same compound?
The concentration at 12 h was 440 ng/mL.

And the Cp (Plasma [9])?
Its Cp is 4280 ng/mL.

And the concentration at 4 h [10]?
Its concentration at 4 h is 520 ng/mL.

What about the AUC at 24 h [11] of the same compound?
Its AUC at 24 h is 220 µg·h/mL.

And the concentration at 24 h [12]?
The concentration at 24 h was 4800 ng/mL.

What about the concentration at 4 h [13] of the same compound?
The concentration at 4 h was 10400 ng/mL.

And the AUC at 24 h [14]?
The AUC at 24 h was 234 µg·h/mL.

And the Cmax [15]?
Its Cmax is 19100 ng/mL.

What about the Kp [16] of the same compound?
Its Kp is 5.

And the Kp [17]?
Its Kp is 106.

And the concentration at 12 h [18]?
The concentration at 12 h was 8400 ng/mL.

And the Vd [19]?
Its Vd is 15 L.

What about the concentration at 24 h [20] of the same compound?
The concentration at 24 h was 4670 ng/mL.

What about the minimal effective concentration (Aspergillus fumigatus [21]) of the same compound?
The minimal effective concentration was 0.25 µg/mL.

What about the half-life [22] of the same compound?
Its half-life is 14.7 h.

What about the AUC at 24 h [23] of the same compound?
The AUC at 24 h was 10.2 µg·h/mL.

And the concentration at 12 h [24]?
Its concentration at 12 h is 7400 ng/mL.
